Laboratory results: ChEMBL document CHEMBL4376814, “Novel cyclin-dependent kinase 9 (CDK9) inhibitor with suppression of cancer stemness activity against non-small-cell lung cancer” (Eur J Med Chem, 2019)
Activity calls are given as the source filed them. The rule behind the calls is not given here.

What was measured:
[1] = tested on: NCI-H1299; experiment: Antitumour activity against human H1299 cells xenografted in Balb/c mouse assessed as inhibition of phosphorylation of RNA polymerase 2 CTD domain at Ser 5 residue at 20 to 80 mg/kg, po administered for 3 weeks by […] based light microscopic analysis; assay type: functional, organism-based
Summary of the method: (§1)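 Tumours came from the H1299 oral-dosing xenograft run for 3 weeks. Formalin-fixed, paraffin-embedded 5-µm sections were deparaffinized and rehydrated. Primary antibodies (CDK9, cyclin T1, p-Rb Ser780, RNAPII CTD Ser5, Oct4) used at 1:100 overnight at 4 °C. Biotinylated secondary for 1 h at room temperature, then ABC-peroxidase/DAB, hematoxylin counterstain and light microscopy.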

[2] = target: Ribosomal protein S6 kinase alpha-4 (Homo sapiens) (UniProt O75676); experiment: Inhibition of recombinant human MSK2 (2 to end residues) at 1 uM using GRPRTSSFAEGKK as substrate measured after 40 mins in presence of [gamma33P]ATP by scintillation counting method relative to control
Ribosomal protein S6 kinase alpha-4 (Homo sapiens), sequence (O75676 whole entry, looked up): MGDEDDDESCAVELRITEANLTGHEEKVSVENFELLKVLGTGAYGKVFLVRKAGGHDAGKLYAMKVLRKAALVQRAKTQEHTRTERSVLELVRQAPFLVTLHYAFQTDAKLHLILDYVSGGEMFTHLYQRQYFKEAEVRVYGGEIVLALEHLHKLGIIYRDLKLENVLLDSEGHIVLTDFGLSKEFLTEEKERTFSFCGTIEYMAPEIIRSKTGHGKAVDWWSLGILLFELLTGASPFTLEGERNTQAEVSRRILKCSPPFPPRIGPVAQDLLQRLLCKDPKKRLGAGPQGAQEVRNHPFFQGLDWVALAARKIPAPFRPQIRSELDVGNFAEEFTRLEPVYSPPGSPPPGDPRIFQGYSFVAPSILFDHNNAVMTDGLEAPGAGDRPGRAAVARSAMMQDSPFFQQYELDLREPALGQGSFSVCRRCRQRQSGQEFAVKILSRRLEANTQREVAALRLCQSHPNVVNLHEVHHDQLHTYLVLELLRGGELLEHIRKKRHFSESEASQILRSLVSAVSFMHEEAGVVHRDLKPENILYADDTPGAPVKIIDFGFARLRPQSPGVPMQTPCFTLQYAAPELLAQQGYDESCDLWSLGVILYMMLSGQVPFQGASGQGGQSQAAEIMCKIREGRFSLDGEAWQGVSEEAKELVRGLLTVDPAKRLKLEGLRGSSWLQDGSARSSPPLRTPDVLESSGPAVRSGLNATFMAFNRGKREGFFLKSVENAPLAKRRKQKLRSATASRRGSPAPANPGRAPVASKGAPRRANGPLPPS

[3] = tested on: PI3-kinase p110-alpha/p85-alpha (Homo sapiens), P27986+P42336 [E545K]; experiment: Inhibition of recombinant full-length human PI3K p110alpha/p85alpha E545K mutant at 1 uM using phosphatidylinositol-4, 5-bisphosphate as substrate measured after 40 mins by HTRF assay relative to control; assay type: protein-complex assay
[4] = tested on: A549; experiment: Inhibition of tumorsphere formation in human A549 cells assessed as reduction in side population ratio at 0.25 to 1 uM by PI/Hoechst 33342 staining based flow cytometry; assay type: functional, cell-based
[5] = target: Protein kinase C delta type (Homo sapiens) (UniProt Q05655); experiment: Inhibition of recombinant human PKCdelta (2 to end residues) at 1 uM using ERMRPRKRQGSVRRR as substrate measured after 40 mins in presence of [gamma33P]ATP by scintillation counting method relative to control
[6] = target: Ribosomal protein S6 kinase alpha-6 (Homo sapiens) (UniProt Q9UK32); experiment: Inhibition of recombinant full-length human Rsk4 at 1 uM using LRRASLG as substrate measured after 40 mins in presence of [gamma33P]ATP by scintillation counting method relative to control
Ribosomal protein S6 kinase alpha-6 (Homo sapiens), sequence (Q9UK32 whole entry): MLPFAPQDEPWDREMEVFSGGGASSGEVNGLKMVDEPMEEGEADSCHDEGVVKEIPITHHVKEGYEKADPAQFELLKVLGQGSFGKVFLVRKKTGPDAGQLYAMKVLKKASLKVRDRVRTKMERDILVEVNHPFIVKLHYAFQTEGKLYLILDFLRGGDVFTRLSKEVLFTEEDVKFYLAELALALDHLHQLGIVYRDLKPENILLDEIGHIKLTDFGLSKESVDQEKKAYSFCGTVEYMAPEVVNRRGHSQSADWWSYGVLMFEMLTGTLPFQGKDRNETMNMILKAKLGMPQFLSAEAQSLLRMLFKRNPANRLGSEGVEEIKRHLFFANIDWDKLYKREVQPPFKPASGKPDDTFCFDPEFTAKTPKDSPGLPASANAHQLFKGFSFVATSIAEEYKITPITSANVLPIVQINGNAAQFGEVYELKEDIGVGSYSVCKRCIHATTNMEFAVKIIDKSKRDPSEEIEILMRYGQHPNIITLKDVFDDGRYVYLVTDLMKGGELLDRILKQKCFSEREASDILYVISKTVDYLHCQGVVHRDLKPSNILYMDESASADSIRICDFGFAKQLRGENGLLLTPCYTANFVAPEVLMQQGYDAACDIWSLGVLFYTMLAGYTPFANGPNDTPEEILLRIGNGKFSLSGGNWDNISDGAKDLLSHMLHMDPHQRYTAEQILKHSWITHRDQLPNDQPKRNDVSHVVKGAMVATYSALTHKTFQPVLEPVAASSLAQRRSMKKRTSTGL

[7] = target: Mitogen-activated protein kinase 1 (Homo sapiens) (UniProt P28482); experiment: Inhibition of recombinant full-length human MAPK2 at 1 uM using MBP as substrate measured after 40 mins in presence of [gamma33P]ATP by scintillation counting method relative to control
Mitogen-activated protein kinase 1 (Homo sapiens), sequence (P28482 whole entry, the tested form may be a part): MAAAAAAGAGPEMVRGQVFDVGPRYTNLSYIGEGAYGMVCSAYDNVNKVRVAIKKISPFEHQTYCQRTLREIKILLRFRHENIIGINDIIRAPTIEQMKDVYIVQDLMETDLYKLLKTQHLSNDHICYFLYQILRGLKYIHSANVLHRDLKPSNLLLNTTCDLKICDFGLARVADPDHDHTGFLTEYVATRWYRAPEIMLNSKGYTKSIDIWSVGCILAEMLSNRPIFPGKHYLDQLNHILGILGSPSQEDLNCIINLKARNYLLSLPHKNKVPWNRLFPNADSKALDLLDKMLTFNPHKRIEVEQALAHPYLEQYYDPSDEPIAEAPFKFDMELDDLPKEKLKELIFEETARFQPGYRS

[8] = target: Mitogen-activated protein kinase kinase kinase kinase 4 (Homo sapiens) (UniProt O95819); experiment: Inhibition of recombinant human MAP4K4 (1 to 328 residues) at 1 uM using RLGRDKYKTLRQIRQ as substrate measured after 40 mins in presence of [gamma33P]ATP by scintillation counting method relative to control
Mitogen-activated protein kinase kinase kinase kinase 4 (Homo sapiens), sequence (O95819 2-1239 limits assumed): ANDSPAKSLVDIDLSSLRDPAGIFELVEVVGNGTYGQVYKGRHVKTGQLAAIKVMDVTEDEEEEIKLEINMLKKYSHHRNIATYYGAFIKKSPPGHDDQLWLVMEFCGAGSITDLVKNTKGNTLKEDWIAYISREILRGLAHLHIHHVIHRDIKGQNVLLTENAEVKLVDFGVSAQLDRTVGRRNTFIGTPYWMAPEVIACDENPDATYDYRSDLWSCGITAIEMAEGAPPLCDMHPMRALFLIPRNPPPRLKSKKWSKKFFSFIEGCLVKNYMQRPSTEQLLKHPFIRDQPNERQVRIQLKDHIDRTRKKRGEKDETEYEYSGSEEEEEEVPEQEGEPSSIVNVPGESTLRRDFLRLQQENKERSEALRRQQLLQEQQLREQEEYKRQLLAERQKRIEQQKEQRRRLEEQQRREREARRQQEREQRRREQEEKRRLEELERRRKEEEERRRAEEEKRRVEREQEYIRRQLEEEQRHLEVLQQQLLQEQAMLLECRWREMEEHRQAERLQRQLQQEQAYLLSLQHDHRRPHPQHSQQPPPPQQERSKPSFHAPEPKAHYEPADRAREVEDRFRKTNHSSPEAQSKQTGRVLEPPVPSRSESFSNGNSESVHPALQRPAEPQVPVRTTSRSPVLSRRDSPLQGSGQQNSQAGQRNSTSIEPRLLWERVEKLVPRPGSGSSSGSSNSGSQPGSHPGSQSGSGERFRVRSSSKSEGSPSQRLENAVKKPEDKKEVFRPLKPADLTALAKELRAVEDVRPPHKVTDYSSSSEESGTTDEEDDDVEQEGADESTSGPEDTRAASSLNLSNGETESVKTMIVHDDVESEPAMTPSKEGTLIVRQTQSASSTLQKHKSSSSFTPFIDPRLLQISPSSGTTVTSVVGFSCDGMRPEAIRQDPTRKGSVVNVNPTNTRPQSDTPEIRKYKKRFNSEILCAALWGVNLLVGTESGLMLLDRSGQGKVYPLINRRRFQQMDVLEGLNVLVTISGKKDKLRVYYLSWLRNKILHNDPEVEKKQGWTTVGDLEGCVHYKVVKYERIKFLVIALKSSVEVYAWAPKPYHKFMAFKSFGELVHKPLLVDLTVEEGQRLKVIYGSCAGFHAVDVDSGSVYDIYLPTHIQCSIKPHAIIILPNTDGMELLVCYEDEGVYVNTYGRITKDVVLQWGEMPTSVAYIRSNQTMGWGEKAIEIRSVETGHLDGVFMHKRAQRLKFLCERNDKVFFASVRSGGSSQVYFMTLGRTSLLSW

[9] = target: Serine/threonine-protein kinase PAK 5 (Homo sapiens) (UniProt Q9P286); experiment: Inhibition of recombinant human PAK5 (425 to end residues) at 1 uM using RRRLSFAEPG as substrate measured after 40 mins in presence of [gamma33P]ATP by scintillation counting method relative to control
Serine/threonine-protein kinase PAK 5 (Homo sapiens), sequence (Q9P286 whole entry, looked up, the tested form may be a part): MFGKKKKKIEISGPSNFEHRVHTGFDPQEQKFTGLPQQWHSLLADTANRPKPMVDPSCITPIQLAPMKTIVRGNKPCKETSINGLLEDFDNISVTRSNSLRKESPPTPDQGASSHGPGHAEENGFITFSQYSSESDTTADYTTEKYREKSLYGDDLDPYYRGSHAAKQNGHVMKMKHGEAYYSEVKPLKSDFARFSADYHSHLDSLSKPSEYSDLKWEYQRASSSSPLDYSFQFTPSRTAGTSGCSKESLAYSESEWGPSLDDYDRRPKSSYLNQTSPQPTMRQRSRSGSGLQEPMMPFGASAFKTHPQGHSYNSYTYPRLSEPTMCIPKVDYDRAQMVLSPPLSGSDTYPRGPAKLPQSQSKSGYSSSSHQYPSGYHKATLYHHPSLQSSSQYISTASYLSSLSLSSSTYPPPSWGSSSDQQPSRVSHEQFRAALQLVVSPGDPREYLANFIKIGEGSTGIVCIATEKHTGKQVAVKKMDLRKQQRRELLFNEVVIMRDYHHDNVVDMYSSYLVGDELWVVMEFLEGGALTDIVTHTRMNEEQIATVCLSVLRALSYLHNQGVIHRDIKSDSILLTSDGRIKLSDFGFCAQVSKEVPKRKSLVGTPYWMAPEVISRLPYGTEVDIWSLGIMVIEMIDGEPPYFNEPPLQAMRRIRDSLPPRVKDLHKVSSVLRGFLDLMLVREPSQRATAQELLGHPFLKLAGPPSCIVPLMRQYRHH

[10] = target: Mitogen-activated protein kinase kinase kinase kinase 2 (Homo sapiens) (UniProt Q12851); experiment: Inhibition of recombinant human GCK (1 to 473 residues) at 1 uM using myelin basic protein as substrate measured after 40 mins in presence of [gamma33P]ATP by scintillation counting method relative to control
[11] = tested on: NCI-H1299; experiment: Induction of cell cycle arrest in human H1299 cells assessed as reduction in accumulation of cells at S phase at 1 uM after 24 hrs by propidium iodide/RNase staining based flow cytometric analysis (reference value: 24.5%); assay type: functional; parameters: scale not given: the % may be the effect or the level left
Summary of the method: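 A549 and H1299 plated at 5×10^5 cells/mL in 6-well plates, treated after adherence for 24 h. Washed with PBS, fixed overnight in ice-cold 75% ethanol, stained with propidium iodide plus RNase A for 30 min at 37 °C, analysed by flow cytometry for phase distribution. Means ± SD, three independent experiments.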

[12] = target: SRSF protein kinase 1 (Homo sapiens) (UniProt Q96SB4); experiment: Inhibition of human SRPK1 (2 to end residues) at 1 uM using RSRSRSRSRSRSRSR as substrate measured after 40 mins in presence of [gamma33P]ATP by scintillation counting method relative to control
Summary of the method: (§2)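 Single-point inhibition at 1 µM was measured in the Eurofins KinaseProfiler panel. Values are the mean of two independent experiments.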

[13] = target: Protein kinase C theta type (Homo sapiens) (UniProt Q04759); experiment: Inhibition of recombinant full-length human PKCtheta at 1 uM using histone H1as substrate measured after 40 mins in presence of [gamma33P]ATP by scintillation counting method relative to control
Protein kinase C theta type (Homo sapiens), sequence (Q04759 whole entry, looked up): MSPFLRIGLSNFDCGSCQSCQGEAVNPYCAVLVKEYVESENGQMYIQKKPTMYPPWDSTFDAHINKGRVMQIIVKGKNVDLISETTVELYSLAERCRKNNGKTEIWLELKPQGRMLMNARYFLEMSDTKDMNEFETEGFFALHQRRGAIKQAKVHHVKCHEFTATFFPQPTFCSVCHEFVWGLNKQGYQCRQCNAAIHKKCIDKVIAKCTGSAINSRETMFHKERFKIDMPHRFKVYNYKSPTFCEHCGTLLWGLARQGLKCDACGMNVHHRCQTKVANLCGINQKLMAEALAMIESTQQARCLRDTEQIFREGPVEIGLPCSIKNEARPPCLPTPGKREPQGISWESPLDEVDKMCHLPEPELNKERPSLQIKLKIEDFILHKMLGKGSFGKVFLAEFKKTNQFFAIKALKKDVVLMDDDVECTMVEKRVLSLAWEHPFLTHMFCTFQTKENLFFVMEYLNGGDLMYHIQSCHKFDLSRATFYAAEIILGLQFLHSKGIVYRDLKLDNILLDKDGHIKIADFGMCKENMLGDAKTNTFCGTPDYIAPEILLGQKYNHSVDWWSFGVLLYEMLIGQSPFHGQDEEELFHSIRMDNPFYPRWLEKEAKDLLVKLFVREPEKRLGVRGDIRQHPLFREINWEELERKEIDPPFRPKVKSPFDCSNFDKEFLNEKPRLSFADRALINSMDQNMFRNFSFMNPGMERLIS

[14] = target: Serine/threonine-protein kinase STK11 (Homo sapiens) (UniProt Q15831); experiment: Inhibition of recombinant full-length human LKB1 at 1 uM using LSNLYHQGKFLQTFCGSPLYRRR as substrate measured after 40 mins in presence of [gamma33P]ATP by scintillation counting method relative to control
[15] = tested on: Mast/stem cell growth factor receptor Kit (Homo sapiens), P10721 [D816H]; experiment: Inhibition of recombinant human cKit (544 to end residues) D816H mutant at 1 uM using GGMEDIYFEFMGGKKK as substrate measured after 40 mins in presence of [gamma33P]ATP by scintillation counting method relative to control; summary of the method: as §2
[16] = target: [Pyruvate dehydrogenase (acetyl-transferring)] kinase isozyme 2, mitochondrial (Homo sapiens) (UniProt Q15119); experiment: Inhibition of human PDHK2 at 1 uM by radiometric method relative to control
Summary of the method: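 Percent inhibition of kinase activity at a single compound concentration, measured by the outsourced Eurofins KinaseProfiler panel. Values are the mean of two independent experiments.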

[17] = target: Serine/threonine-protein kinase 4 (Homo sapiens) (UniProt Q13043); experiment: Inhibition of recombinant full-length human MST1 at 1 uM using KKSRGDYMTMQIG as substrate measured after 40 mins in presence of [gamma33P]ATP by scintillation counting method relative to control
[18] = tested on: NCI-H1299; experiment: Antitumour activity against human H1299 cells xenografted in Balb/c mouse assessed as effect on CDK9 level at 20 to 80 mg/kg, po administered for 3 weeks by […] based light microscopic analysis; assay type: functional, organism-based; summary of the method: as §1
[19] = tested on: Casein kinase I isoform gamma-3 (Homo sapiens), Q9Y6M4 [UNDEFINED MUTATION]; experiment: Inhibition of recombinant human CK1gamma3 K91E/R174G/E302D mutant (1 to 330 residues) at 1 uM using KRRRALS(p)VASLPGL as substrate measured after 40 mins in presence of [gamma33P]ATP by scintillation counting method relative to control; summary of the method: as §2
Casein kinase I isoform gamma-3 (Homo sapiens), Q9Y6M4 [UNDEFINED MUTATION], sequence (Q9Y6M4 whole entry, looked up, stated change not applied, the tested form may be a part, canonical isoform): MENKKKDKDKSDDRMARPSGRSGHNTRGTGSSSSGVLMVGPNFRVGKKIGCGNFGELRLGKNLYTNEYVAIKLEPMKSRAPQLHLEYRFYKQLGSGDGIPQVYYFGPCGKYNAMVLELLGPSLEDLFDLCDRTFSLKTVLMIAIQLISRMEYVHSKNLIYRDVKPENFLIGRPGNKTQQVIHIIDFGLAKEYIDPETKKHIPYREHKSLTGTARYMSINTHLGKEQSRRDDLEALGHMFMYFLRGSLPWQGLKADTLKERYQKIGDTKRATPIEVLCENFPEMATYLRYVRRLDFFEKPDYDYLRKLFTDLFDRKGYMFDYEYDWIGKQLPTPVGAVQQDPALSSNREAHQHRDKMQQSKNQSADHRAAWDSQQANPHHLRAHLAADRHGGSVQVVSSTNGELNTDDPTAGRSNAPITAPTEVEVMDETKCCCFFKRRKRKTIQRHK

[20] = tested on: Tyrosine-protein kinase ABL1 (Homo sapiens), P00519 [Q252H]; experiment: Inhibition of recombinant human ABL Q252H mutant (27 to end residues) at 1 uM using EAIYAAPFAKKK as substrate measured after 40 mins in presence of [gamma33P]ATP by scintillation counting method relative to control

Question: Which results are given for CN(C)C(=O)c1cc2cnc(Nc3ccc(NC(=O)CCCCCCCN=C=S)cc3)nc2n1C1CCCC1?
Answer: Activity [1]: Active; inhibition [2]: 6%; inhibition [3]: 4%; inhibition [4]: Active; inhibition [5]: 8%; inhibition [6]: 38%; inhibition [7]: 7%; inhibition [8]: 16%; inhibition [9]: -3%; inhibition [10]: 81%; Activity [11]: 11.2%; inhibition [12]: 12%; inhibition [13]: 47%; inhibition [14]: 0%; inhibition [15]: 59%; inhibition [16]: -10%; inhibition [17]: 17%; Activity [18]: inactive; inhibition [19]: 11%; inhibition [20]: 48%
